# Assay results published in ChEMBL document CHEMBL1156416, “Influence of high mutation rates on the mechanisms and dynamics of in vitro and in vivo resistance development to single or combined antipseudomonal agents” (Antimicrob Agents Chemother, 2007).
# Active and inactive are the calls of the source. The rule behind the calls is not given here.
# Assays:
# Pseudomonas aeruginosa [1] = experiment: Antibacterial activity against Pseudomonas aeruginosa PAO1 by Etest; format: functional
# Method in brief: (§1)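 Etest strips were applied on Mueller-Hinton agar following the manufacturer's recommendations. For PAOΔmutS, the MIC read was that of the main population, ignoring resistant colonies growing within the inhibition ellipse.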
# Pseudomonas aeruginosa [2] = experiment: Antibacterial activity against Pseudomonas aeruginosa PAOdeltamutS by Etest; format: functional; method in brief: as §1
# Pseudomonas aeruginosa [3] = experiment: Antibacterial activity against Pseudomonas aeruginosa PAO1 infected in C57BL/6J mouse assessed as mortality at 20 mg/kg, ip administered every 6 hrs; format: functional; details: route intraperitoneal
# Pseudomonas aeruginosa [4] = experiment: Antibacterial activity against Pseudomonas aeruginosa PAOdeltamutS infected in C57BL/6J mouse assessed as mortality at 20 mg/kg, ip administered every 6 hrs; format: functional; details: route intraperitoneal
# Pseudomonas aeruginosa [5] = experiment: Antibacterial activity against Pseudomonas aeruginosa PAO1 infected in C57BL/6J mouse assessed as lung bacterial count at 10 mg/kg, ip administered every 6 hrs; format: functional, organism-based; set-up: dose 10 mg/kg
# Mus musculus [6] = experiment: fAUC (0 to 24 hrs) in Pseudomonas aeruginosa PAO1 infected C57BL/6J mouse at 10 mg/kg, ip administered every 6 hrs; format: ADME, organism-based; set-up: dose 10 mg/kg, route intraperitoneal; details: in vivo
# [7] = fAUC (0 to 24 hrs)/MIC ratio in Pseudomonas aeruginosa PAO1 infected C57BL/6J mouse at 10 mg/kg, ip administered every 6 hrs; format: functional; details: route intraperitoneal
# Pseudomonas aeruginosa [8] = experiment: Antibacterial activity against Pseudomonas aeruginosa PAO1 infected in C57BL/6J mouse assessed as mortality at 10 mg/kg, ip administered every 6 hrs; format: functional; details: route intraperitoneal
# Mus musculus [9] = experiment: fCmax in Pseudomonas aeruginosa PAO1 infected C57BL/6J mouse at 10 mg/kg, ip administered every 6 hrs; format: ADME, organism-based; set-up: dose 10 mg/kg, route intraperitoneal; details: in vivo
# Pseudomonas aeruginosa [10] = experiment: Antibacterial activity against Pseudomonas aeruginosa PAOdeltamutS infected in C57BL/6J mouse assessed as lung bacterial count at 10 mg/kg, ip administered every 6 hrs; format: functional, organism-based; set-up: dose 10 mg/kg
# [11] = fAUC (0 to 24 hrs)/MIC ratio in Pseudomonas aeruginosa PAOdeltamutS infected C57BL/6J mouse at 10 mg/kg, ip administered every 6 hrs; format: functional; details: route intraperitoneal
# [12] = fCmax/MIC ratio in Pseudomonas aeruginosa PAO1 infected C57BL/6J mouse at 10 mg/kg, ip administered every 6 hrs; format: functional; details: route intraperitoneal
# [13] = fCmax/MIC ratio in Pseudomonas aeruginosa PAOdeltamutS infected C57BL/6J mouse at 10 mg/kg, ip administered every 6 hrs; format: functional; details: route intraperitoneal
# Pseudomonas aeruginosa [14] = experiment: Antibacterial activity against Pseudomonas aeruginosa PAOdeltamutS infected in C57BL/6J mouse assessed as mortality at 10 mg/kg, ip administered every 6 hrs; format: functional; details: route intraperitoneal
# [15] = Half life of free unbound fraction in Pseudomonas aeruginosa PAO1 infected C57BL/6J mouse at 10 mg/kg, ip administered every 6 hrs; format: ADME, organism-based; set-up: dose 10 mg/kg, route intraperitoneal; details: in vivo, read-out: t1/2 unbound fraction (converted)
# Pseudomonas aeruginosa [16] = experiment: Antibacterial activity against Pseudomonas aeruginosa PAOdeltamutS infected in C57BL/6J mouse assessed as lung bacterial count at 70 mg/kg, ip administered every 3 hrs; format: functional, organism-based; set-up: dose 70 mg/kg
# Method in brief: (§2)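 Female C57BL/6J mice (20–25 g) were anesthetized with ketamine/xylazine ip. They were inoculated transtracheally with about 2 × 10⁴ cells embedded in agarose beads. Ceftazidime 70 mg/kg every 3 h (or sterile water placebo) started 24 h after inoculation and ran for 3 days, 30 mice per group in two experiments. Lungs were taken 24 h after treatment ended, homogenized in saline, diluted 1/10 serially and plated on MHA; median counts were reported.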
# Pseudomonas aeruginosa [17] = experiment: f%T>MIC in Pseudomonas aeruginosa PAO1 infected C57BL/6J mouse at 70 mg/kg, ip administered every 3 hrs; format: functional; details: route intraperitoneal
# [18] = fCmax/MIC ratio in Pseudomonas aeruginosa PAOdeltamutS infected C57BL/6J mouse at 70 mg/kg, ip administered every 3 hrs; format: functional; details: route intraperitoneal
# [19] = fAUC (0 to 24 hrs)/MIC ratio in Pseudomonas aeruginosa PAOdeltamutS infected C57BL/6J mouse at 70 mg/kg, ip administered every 3 hrs; format: functional; details: route intraperitoneal
# Mus musculus [20] = experiment: fCmax in Pseudomonas aeruginosa PAO1 infected C57BL/6J mouse at 70 mg/kg, ip administered every 3 hrs; format: ADME, organism-based; set-up: dose 70 mg/kg, route intraperitoneal; details: in vivo
# [21] = fCmax/MIC ratio in Pseudomonas aeruginosa PAO1 infected C57BL/6J mouse at 70 mg/kg, ip administered every 3 hrs; format: functional; details: route intraperitoneal
# [22] = Half life of free unbound fraction in Pseudomonas aeruginosa PAO1 infected C57BL/6J mouse at 70 mg/kg, ip administered every 3 hrs; format: ADME, organism-based; set-up: dose 70 mg/kg, route intraperitoneal; details: in vivo, read-out: t1/2 unbound fraction (converted)
# [23] = fAUC (0 to 24 hrs)/MIC ratio in Pseudomonas aeruginosa PAO1 infected C57BL/6J mouse at 70 mg/kg, ip administered every 3 hrs; format: functional; details: route intraperitoneal
# Pseudomonas aeruginosa [24] = experiment: Antibacterial activity against Pseudomonas aeruginosa PAOdeltamutS infected in C57BL/6J mouse assessed as mortality at 70 mg/kg, ip administered every 3 hrs; format: functional; details: route intraperitoneal
# Method in brief: (§3)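 Female C57BL/6J mice (20–25 g) were infected transtracheally under ketamine/xylazine with about 2 × 10⁴ agarose-bead-embedded cells. Beginning 24 h later, they received ceftazidime 70 mg/kg every 3 h or a sterile water placebo for 3 days. There were 30 mice per group from two independent experiments of 15. Mortality was recorded as the percentage of animals per group.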
# Pseudomonas aeruginosa [25] = experiment: Antibacterial activity against Pseudomonas aeruginosa PAO1 infected in C57BL/6J mouse assessed as lung bacterial count at 70 mg/kg, ip administered every 3 hrs; format: functional, organism-based; set-up: dose 70 mg/kg; method in brief: as §2
# Pseudomonas aeruginosa [26] = experiment: Antibacterial activity against Pseudomonas aeruginosa PAO1 infected in C57BL/6J mouse assessed as mortality at 70 mg/kg, ip administered every 3 hrs; format: functional; details: route intraperitoneal; method in brief: as §3
# Mus musculus [27] = experiment: fAUC (0 to 24 hrs) in Pseudomonas aeruginosa PAO1 infected C57BL/6J mouse at 70 mg/kg, ip administered every 3 hrs; format: ADME, organism-based; set-up: dose 70 mg/kg, route intraperitoneal; details: in vivo
structure (smiles),measurement,setting,value
C[C@H]1[C@H](NC(=O)/C(=N\OC(C)(C)C(=O)O)c2csc(N)n2)C(=O)N1S(=O)(=O)O [AZTREONAM],MIC,Pseudomonas aeruginosa [1],1.5 µg/mL
same,MIC,Pseudomonas aeruginosa [2],1.5 µg/mL
CN(C)[C@@H]1C(O)=C(C(N)=O)C(=O)[C@@]2(O)C(O)=C3C(=O)c4c(O)cccc4[C@@](C)(O)[C@H]3C[C@@H]12 [TETRACYCLINE],MIC,Pseudomonas aeruginosa [1],24 µg/mL
same,MIC,Pseudomonas aeruginosa [2],24 µg/mL
O=C(O)c1cn(C2CC2)c2cc(N3CCNCC3)c(F)cc2c1=O [CIPROFLOXACIN],mortality at 20 mg/kg,Pseudomonas aeruginosa [3],26.7%
same,mortality at 20 mg/kg,Pseudomonas aeruginosa [4],26.7%
same,MIC,Pseudomonas aeruginosa [2],0.12 µg/mL
O=C(N[C@H](CO)[C@H](O)c1ccc([N+](=O)[O-])cc1)C(Cl)Cl [CHLORAMPHENICOL],MIC,Pseudomonas aeruginosa [1],32 µg/mL
same,MIC,Pseudomonas aeruginosa [2],32 µg/mL
C[C@@H](O)[C@H]1C(=O)N2C(C(=O)O)=C(S[C@@H]3CN[C@H](C(=O)N(C)C)C3)[C@H](C)[C@H]12 [MEROPENEM],MIC,Pseudomonas aeruginosa [1],0.5 µg/mL
same,MIC,Pseudomonas aeruginosa [2],0.75 µg/mL
C[C@@H](O)[C@H]1C(=O)N2C(C(=O)O)=C(SCCNC=N)C[C@H]12 [IMIPENEM ANHYDROUS],MIC,Pseudomonas aeruginosa [1],1.5 µg/mL
same,MIC,Pseudomonas aeruginosa [2],1.5 µg/mL
CO/N=C(\C(=O)N[C@@H]1C(=O)N2C(C(=O)[O-])=C(C[N+]3(C)CCCC3)CS[C@H]12)c1csc(N)n1,MIC,Pseudomonas aeruginosa [1],1 µg/mL
same,MIC,Pseudomonas aeruginosa [2],1 µg/mL
NC[C@H]1O[C@H](O[C@H]2[C@H](O)[C@@H](O[C@H]3O[C@H](CO)[C@@H](O)[C@H](N)[C@H]3O)[C@H](N)C[C@@H]2N)[C@H](N)C[C@@H]1O [TOBRAMYCIN],f %t > MIC,Pseudomonas aeruginosa [5],Active
same,fAUC,Mus musculus [6],42.96 µg·h/mL
same,fAUC/MIC,[7],43
same,MIC,Pseudomonas aeruginosa [1],1 µg/mL
same,mortality at 10 mg/kg,Pseudomonas aeruginosa [8],66.7%
same,fc max,Mus musculus [9],19.07 mg/L
same,f %t > MIC,Pseudomonas aeruginosa [10],Active
same,fAUC/MIC,[11],43
same,fc max/MIC,[12],19
same,fc max/MIC,[13],19
same,mortality at 10 mg/kg,Pseudomonas aeruginosa [14],60%
same,half-life,[15],33 min
same,MIC,Pseudomonas aeruginosa [2],1 µg/mL
CC(C)(O/N=C(\C(=O)N[C@@H]1C(=O)N2C(C(=O)[O-])=C(C[n+]3ccccc3)CS[C@H]12)c1csc(N)n1)C(=O)O [CEFTAZIDIME],Activity,Pseudomonas aeruginosa [16],Active
same,MIC,Pseudomonas aeruginosa [1],1 µg/mL
same,f %t > MIC,Pseudomonas aeruginosa [17],54%
same,fc max,[18],183
same,fAUC/MIC,[19],594
same,fc max,Mus musculus [20],183.1 mg/L
same,fc max,[21],183
same,half-life,[22],24 min
same,fAUC/MIC,[23],594
same,mortality at 70 mg/kg,Pseudomonas aeruginosa [24],43.3%
same,Activity,Pseudomonas aeruginosa [25],Active
same,MIC,Pseudomonas aeruginosa [2],1 µg/mL
same,mortality at 70 mg/kg,Pseudomonas aeruginosa [26],56.7%
same,fAUC,Mus musculus [27],593.6 µg·h/mL
